≈ marks a conversion by molar mass, not a printed value.
Assays:
Bacillus subtilis [1] = test: Antibacterial activity against Bacillus subtilis ATCC9372 assessed as bacterial growth inhibition incubated for 18 hrs by CLSI based broth microdilution method; type: functional
Procedure, shortened: (§1)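 CLSI broth microdilution. Log-phase bacteria in Mueller Hinton broth added to 2-fold serial dilutions spanning 128 to 0.25 or 2 to 0.004 µg/mL. Incubated aerobically for 18 h at 37 °C, then OD600 read. MIC is the lowest concentration giving ≥90% growth inhibition; three independent assays.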

Staphylococcus aureus [2] = test: Antibacterial activity against Staphylococcus aureus ATCC29213 assessed as bacterial growth inhibition incubated for 18 hrs by CLSI based broth microdilution method; type: functional; procedure, shortened: as §1
Staphylococcus aureus [3] = test: Antibacterial activity against Staphylococcus aureus ATCC25923 assessed as bacterial growth inhibition incubated for 18 hrs by CLSI based broth microdilution method; type: functional; procedure, shortened: as §1
Klebsiella pneumoniae = test: Antibacterial activity against Klebsiella pneumoniae 14578 assessed as bacterial growth inhibition incubated for 18 hrs by CLSI based broth microdilution method; type: functional
Procedure, shortened: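 Broth microdilution to CLSI guidelines. Log-phase bacteria grown in Mueller Hinton broth, diluted, then exposed to 2-fold serial dilutions of compound (128 to 0.25 µg/mL or 2 to 0.004 µg/mL). Incubated aerobically 18 h at 37 °C. Growth read as OD600. MIC = lowest concentration giving ≥90% growth inhibition. Three independent assays.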

Staphylococcus aureus [4] = test: Bactericidal activity against Staphylococcus aureus ATCC25923 incubated for 24 hrs by broth microdilution method; type: functional
Procedure, shortened: (§2)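 MBC from the broth microdilution plates (MHB, 2-fold dilutions). After 24 h, 5 µL aliquots from clear wells were plated on LB agar and incubated aerobically 24 h at 37 °C, then colonies counted. MBC = lowest concentration with no colonies.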

Bacillus subtilis [5] = test: Bactericidal activity against Bacillus subtilis ATCC9372 incubated for 24 hrs by broth microdilution method; type: functional; procedure, shortened: as §2
Bacillus subtilis [6] = test: Antibacterial activity against Bacillus subtilis MG27 assessed as bacterial growth inhibition incubated for 18 hrs by CLSI based broth microdilution method; type: functional; procedure, shortened: as §1
Bacillus subtilis [7] = test: Antibacterial activity against Bacillus subtilis 618 assessed as bacterial growth inhibition incubated for 18 hrs by CLSI based broth microdilution method; type: functional; procedure, shortened: as §1
Bacillus subtilis [8] = test: Antibacterial activity against Bacillus subtilis BS01 assessed as bacterial growth inhibition incubated for 18 hrs by CLSI based broth microdilution method; type: functional; procedure, shortened: as §1
[9] = Cytotoxicity against African green monkey Vero cells assessed as reduction in cell viability incubated for 72 hrs by alamar blue staining based assay; type: toxicity; conditions: chlorocebus sabaeus
Procedure, shortened: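 Vero cells seeded at about 2 × 10^3 per well, 37 °C, 5% CO2. Compound added after 24 h and incubated 72 h. AlamarBlue (1:10 v/v) then added for 3 h in the dark, read at Ex/Em 560/590 nm. CC50 is the lowest concentration causing 50% loss of viability.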

[10] = Selectivity index, ratio of CC50 for African green monkey Vero cells to MIC for Bacillus subtilis ATCC9372; type: toxicity, cell-based; conditions: read-out: Selectivity Index
Procedure, shortened: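 CC50 in Vero cells (72 h Alamar blue) divided by broth microdilution MIC against B. subtilis ATCC9372.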

Staphylococcus aureus [11] = test: Induction of resistance in Staphylococcus aureus ATCC29213 assessed as fold increase in MIC at 0.5 times MIC after 18 passages incubated for 24 hrs by resistance development assay; type: functional
Procedure, shortened: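 Serial passage of S. aureus ATCC29213. Initial MIC was found by broth microdilution. Bacteria from the 0.5 × MIC tubes (duplicate) were diluted to about 5 × 10^5 CFU/mL and re-exposed to compound for 24 h at 35 °C, then fold increase in MIC was determined. Repeated for 18 passages, with norfloxacin as comparator.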

[12] = Metabolic stability in human liver microsomes assessed as half life preincubated for 5 mins followed by NADPH addition measured upto 45 mins by LC/MS analysis; type: ADME, Microsome; conditions: time < 50 min
Procedure, shortened: (§3)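 Liver microsomes at 0.75 mg/mL final protein, with test article and NADPH regeneration system (6 mM) in 100 mM phosphate buffer, pH 7.4. Preincubated 5 min at 37 °C, then started with NADPH. Quenched with acetonitrile containing internal standard at 5, 15, 30 and 45 min, centrifuged, and percent remaining measured by LC/MS. Ketanserin served as reference.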

[13] = Metabolic stability in rat liver microsomes assessed as half life preincubated for 5 mins followed by NADPH addition measured upto 45 mins by LC/MS analysis; type: ADME, Microsome; conditions: time < 50 min; procedure, shortened: as §3
[14] = Metabolic stability in mouse liver microsomes assessed as half life preincubated for 5 mins followed by NADPH addition measured upto 45 mins by LC/MS analysis; type: ADME, Microsome; conditions: time < 50 min; procedure, shortened: as §3
[15] = Metabolic stability in human liver microsomes assessed as intrinsic clearance preincubated for 5 mins followed by NADPH addition measured upto 45 mins by LC/MS analysis; type: ADME, Microsome; conditions: time < 50 min, read-out: CLH; procedure, shortened: as §3
[16] = Metabolic stability in rat liver microsomes assessed as intrinsic clearance preincubated for 5 mins followed by NADPH addition measured upto 45 mins by LC/MS analysis; type: ADME, Microsome; conditions: time < 50 min, read-out: CLH; procedure, shortened: as §3
[17] = Metabolic stability in mouse liver microsomes assessed as intrinsic clearance preincubated for 5 mins followed by NADPH addition measured upto 45 mins by LC/MS analysis; type: ADME, Microsome; conditions: time < 50 min, read-out: CLH; procedure, shortened: as §3

SMILES | MIC (Bacillus subtilis [1]) [µg/mL] | MIC (Staphylococcus aureus [2]) [µg/mL] | MIC (Staphylococcus aureus [3]) [µg/mL] | also measured
CC(C)c1ccc(-c2cccc(COc3ccc(F)c(C(N)=O)c3F)c2)cc1 | 0.5 (≈ 1.31 µM) | > 128 | > 128 | –
NC(=O)c1cc(C(F)(F)F)ccc1-c1cccc(COc2ccc(F)c(C(N)=O)c2F)c1 | > 128 | > 128 | > 128 | –
CN[C@H](CC(C)C)C(=O)N[C@H]1C(=O)N[C@@H](CC(N)=O)C(=O)N[C@H]2C(=O)N[C@H]3C(=O)N[C@H](C(=O)N[C@H](C(=O)O)c4cc(O)cc(O)c4-c4cc3ccc4O)[C@H](O)c3ccc(c(Cl)c3)Oc3cc2cc(c3O[C@@H]2O[C@H](CO)[C@@H](O)[C@H](O)[C@H]2O[C@H]2C[C@](C)(N)[C@H](O)[C@H](C)O2)Oc2ccc(cc2Cl)[C@H]1O [VANCOMYCIN] | 1 (≈ 0.69 µM) | – | – | MIC (Klebsiella pneumoniae): > 128 µg/mL; MBC (Staphylococcus aureus [4]): 0.5 µg/mL (≈ 0.345 µM); MBC (Bacillus subtilis [5]): 1 µg/mL (≈ 0.69 µM)
NC(=O)c1c(F)ccc(OCc2cc(Cl)cc(-c3ccc(C(F)(F)F)cc3)c2)c1F | 1 (≈ 2.26 µM) | > 128 | > 128 | –
NC(=O)c1c(F)ccc(OCc2cccc(-c3ccccc3)c2)c1F | 0.5 (≈ 1.47 µM) | 2 (≈ 5.89 µM) | 2 (≈ 5.89 µM) | –
CC(C)(C)c1ccc(-c2cccc(COc3ccc(F)c(C(N)=O)c3F)c2)cc1 | 2 (≈ 5.06 µM) | > 128 | > 128 | –
Cc1cccc(-c2cccc(COc3ccc(F)c(C(N)=O)c3F)c2)c1 | 32 (≈ 90.6 µM) | > 128 | > 128 | –
N#Cc1ccc(-c2cccc(COc3ccc(F)c(C(N)=O)c3F)c2)cc1 | > 128 | > 128 | > 128 | –
NC(=O)c1c(F)ccc(OCc2cccc(-c3ccc(C(F)(F)F)c(Cl)c3)c2)c1F | > 128 | > 128 | > 128 | –
Cc1cc(Cl)ccc1-c1cccc(C(CO)Oc2ccc(F)c(C(N)=O)c2F)c1 (stereo not given) | 0.125 (≈ 0.299 µM) | 1 (≈ 2.39 µM) | 1 (≈ 2.39 µM) | –
COc1ccc(-c2cccc(COc3ccc(F)c(C(N)=O)c3F)c2)cc1 | 0.25 (≈ 0.677 µM) | 2 (≈ 5.41 µM) | 1 (≈ 2.71 µM) | –
Cc1ccccc1-c1cccc(COc2ccc(F)c(C(N)=O)c2F)c1 | 0.25 (≈ 0.707 µM) | 1 (≈ 2.83 µM) | 1 (≈ 2.83 µM) | –
NC(=O)c1c(F)ccc(OCc2cccc(-c3ccc(Cl)cc3C(F)(F)F)c2)c1F | 0.125 (≈ 0.283 µM) | 0.5 (≈ 1.13 µM) | 0.5 (≈ 1.13 µM) | –
NC(=O)c1c(F)ccc(OCc2cccc(-c3ccc(F)cc3)c2)c1F | 0.125 (≈ 0.35 µM) | 2 (≈ 5.6 µM) | 1 (≈ 2.8 µM) | –
CCn1cc(C(=O)O)c(=O)c2cc(F)c(N3CCNCC3)cc21 [NORFLOXACIN] | – | – | – | fold change (FC) (Staphylococcus aureus [11]): 128
NC(=O)c1c(F)ccc(OC(CO)c2cccc(-c3ccc(C(F)(F)F)cc3)c2)c1F (stereo not given) | 0.5 (≈ 1.14 µM) | 8 (≈ 18.3 µM) | 4 (≈ 9.15 µM) | –
Cc1ccc(-c2cccc(COc3ccc(F)c(C(N)=O)c3F)c2)cc1 | 0.125 (≈ 0.354 µM) | 0.5 (≈ 1.41 µM) | 0.5 (≈ 1.41 µM) | –
CCc1ccc(-c2cccc(COc3ccc(F)c(C(N)=O)c3F)c2)cc1 | 0.125 (≈ 0.34 µM) | 0.5 (≈ 1.36 µM) | 0.5 (≈ 1.36 µM) | –
NC(=O)c1c(F)ccc(OCc2ccccc2)c1F | 16 (≈ 60.8 µM) | 64 (≈ 243 µM) | 32 (≈ 122 µM) | –
NC(=O)c1c(F)ccc(OCc2nc3cc(Cl)cnc3s2)c1F | 0.5 (≈ 1.41 µM) | 1 (≈ 2.81 µM) | 1 (≈ 2.81 µM) | –
NC(=O)c1c(F)ccc(OCc2cccc(-c3ccc(C(F)(F)F)cc3C(F)(F)F)c2)c1F | 0.125 (≈ 0.263 µM) | 0.5 (≈ 1.05 µM) | 0.5 (≈ 1.05 µM) | –
NC(=O)c1c(F)ccc(OCc2cccc(-c3ccc(C(F)(F)F)c(F)c3)c2)c1F | > 128 | > 128 | > 128 | –
O=C(c1ccc(F)cc1)C1CCN(CCn2c(=O)[nH]c3ccccc3c2=O)CC1 [KETANSERIN] | – | – | – | half-life [12]: 30.4 min; half-life [13]: 14.5 min; half-life [14]: 8.57 min; CLint scaled [15]: 57.1 mL/min/kg; CLint scaled [16]: 171 mL/min/kg; CLint scaled [17]: 637 mL/min/kg

Further lines, with some results ahead:

MIC (Bacillus subtilis [1]) [µg/mL] | MIC (Staphylococcus aureus [2]) [µg/mL] | MIC (Staphylococcus aureus [3]) [µg/mL] | SMILES | also measured
0.125 (≈ 0.328 µM) | 1 (≈ 2.62 µM) | 1 (≈ 2.62 µM) | CCCc1ccc(-c2cccc(COc3ccc(F)c(C(N)=O)c3F)c2)cc1 | –
0.031 (≈ 0.0736 µM) | 0.25 (≈ 0.593 µM) | 0.25 (≈ 0.593 µM) | Cc1cc(C(F)(F)F)ccc1-c1cccc(COc2ccc(F)c(C(N)=O)c2F)c1 | MIC (Bacillus subtilis [6]): 0.063 µg/mL (≈ 0.15 µM); MIC (Bacillus subtilis [7]): 0.031 µg/mL (≈ 0.0736 µM); MIC (Bacillus subtilis [8]): 0.016 µg/mL (≈ 0.038 µM); CC50 at 72 h [9]: > 20 µg/mL; selectivity ratio [10]: > 1250
0.125 (≈ 0.307 µM) | 2 (≈ 4.91 µM) | 1 (≈ 2.45 µM) | NC(=O)c1c(F)ccc(OCc2cccc(-c3ccc(C(F)(F)F)cc3)c2)c1F | –
0.125 (≈ 0.305 µM) | > 128 | > 128 | CCCCCc1ccc(-c2cccc(COc3ccc(F)c(C(N)=O)c3F)c2)cc1 | –
0.125 (≈ 0.316 µM) | 1 (≈ 2.53 µM) | 0.5 (≈ 1.26 µM) | CCCCc1ccc(-c2cccc(COc3ccc(F)c(C(N)=O)c3F)c2)cc1 | –
0.063 (≈ 0.169 µM) | 0.25 (≈ 0.669 µM) | 0.25 (≈ 0.669 µM) | NC(=O)c1c(F)ccc(OCc2cccc(-c3ccc(Cl)cc3)c2)c1F | –
0.016 (≈ 0.0408 µM) | 0.5 (≈ 1.28 µM) | 0.5 (≈ 1.28 µM) | NC(=O)c1c(F)ccc(OCc2cccc(-c3ccc(Cl)cc3F)c2)c1F | MIC (Bacillus subtilis [6]): 0.031 µg/mL (≈ 0.0791 µM); MIC (Bacillus subtilis [7]): 0.016 µg/mL (≈ 0.0408 µM); MIC (Bacillus subtilis [8]): 0.016 µg/mL (≈ 0.0408 µM)
0.063 (≈ 0.144 µM) | 1 (≈ 2.29 µM) | 1 (≈ 2.29 µM) | COc1cc(C(F)(F)F)ccc1-c1cccc(COc2ccc(F)c(C(N)=O)c2F)c1 | –
0.031 (≈ 0.0702 µM) | 0.25 (≈ 0.566 µM) | 0.25 (≈ 0.566 µM) | NC(=O)c1c(F)ccc(OCc2cccc(-c3ccc(C(F)(F)F)cc3Cl)c2)c1F | MIC (Bacillus subtilis [6]): 0.063 µg/mL (≈ 0.143 µM); MIC (Bacillus subtilis [7]): 0.063 µg/mL (≈ 0.143 µM); MIC (Bacillus subtilis [8]): 0.031 µg/mL (≈ 0.0702 µM)
0.031 (≈ 0.0759 µM) | 0.25 (≈ 0.612 µM) | 0.25 (≈ 0.612 µM) | NC(=O)c1c(F)ccc(OCc2cccc(-c3ccc(Cl)cc3Cl)c2)c1F | –
0.063 (≈ 0.148 µM) | 1 (≈ 2.35 µM) | 1 (≈ 2.35 µM) | NC(=O)c1c(F)ccc(OCc2cccc(-c3ccc(C(F)(F)F)cc3F)c2)c1F | –

From ChEMBL document CHEMBL5338714, “Design, synthesis and biological evaluation of biphenyl-benzamides as potent FtsZ inhibitors” (Eur J Med Chem, 2022)
